{"source": "the RNAGym collection of RNA variant scans (doi:10.1038/nmeth.2970)", "parents": {"B1": {"name": "NELF-E aptamer (parent)", "chain": "CCCAACGACUGCCGAGCGAGAUUACGCUUGAGCGCCCCACUGAGGAUGCCCACGGGCGAUUGGGGCACGG"}}}
{"variants_of": "B1", "assay": "HiTS-RAP", "details": "with NELF-E (Drosophila)", "outline": "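Aptamer DNA templates bearing a T7 promoter and a ter site were sequenced on an Illumina GAIIx flowcell. T7 RNA polymerase then transcribed them in situ, and GST-Tus halted transcription over 30 minutes at 37°C. After a 30-minute room-temperature equilibration with NELF-E-mOrange at 0.064 to 1000 nM in HEPES binding buffer, clusters were imaged, using only the first binding curve. Intensities normalised to sequencing intensity were averaged per sequence and fitted with weighted Hill fits to give Kd, retaining only fits whose variance stayed under 1,000,000.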", "units": {"Kd": "nM"}}
{"variant": "G11A U41C", "Kd": 83.6}
{"variant": "C12U U22G", "Kd": 5.99}
{"variant": "G11U A15U", "Kd": 7.47}
{"variant": "G11U A15G", "Kd": 6.22}
{"variant": "C12G A19G", "Kd": 5.93}
{"variant": "U10G G44A", "Kd": 45.2}
{"variant": "U10G G44U", "Kd": 9.69}
{"variant": "U10G G44C", "Kd": 34.8}
{"variant": "U10G U28G", "Kd": 6.52}
{"variant": "U10G U28A", "Kd": 4.53}
{"variant": "U10G U28C", "Kd": 8.85}
{"variant": "U10G U22G", "Kd": 4.87}
{"variant": "U10G U22C", "Kd": 4.95}
{"variant": "U10G U22A", "Kd": 5.58}
{"variant": "G11U A19U", "Kd": 7.3}
{"variant": "G11U A19G", "Kd": 6.05}
{"variant": "C12A U22G", "Kd": 4.37}
{"variant": "G11U C25G", "Kd": 4.89}
{"variant": "U10G A46U", "Kd": 65.4}
{"variant": "U10G A46G", "Kd": 38.8}
{"variant": "U10G C49U", "Kd": 18.7}
{"variant": "U10G C49G", "Kd": 7.15}
{"variant": "U10G C49A", "Kd": 20.2}
{"variant": "C12G G55U", "Kd": 8.9}
{"variant": "C12G G55A", "Kd": 7.66}
{"variant": "U10G C17A", "Kd": 5.07}
{"variant": "U10G C17U", "Kd": 4.88}
{"variant": "U10G C17G", "Kd": 4.78}
{"variant": "C13G A52G", "Kd": 4.96}
{"variant": "C13G A52U", "Kd": 16.9}
{"variant": "G11U C50U", "Kd": 17.7}
{"variant": "G11U U29C", "Kd": 6.7}
{"variant": "G11U U29G", "Kd": 6}
{"variant": "G11U U29A", "Kd": 5.62}
{"variant": "U10G C57G", "Kd": 7.81}
{"variant": "U10G C57U", "Kd": 5.61}
{"variant": "U10G C57A", "Kd": 11.8}
{"variant": "G11U G63A", "Kd": 19.4}
{"variant": "G11U G63U", "Kd": 8.25}
{"variant": "C12A A24G", "Kd": 5.99}
{"variant": "C12G G16U", "Kd": 7.23}
{"variant": "C13G A21G", "Kd": 4.63}
{"variant": "C13G A21U", "Kd": 5.52}
{"variant": "U10G G63U", "Kd": 10.9}
{"variant": "U10G G63A", "Kd": 16.5}
{"variant": "U10G G63C", "Kd": 43}
{"variant": "C12U A24G", "Kd": 5.74}
{"variant": "C12G U41G", "Kd": 5.67}
{"variant": "G11C", "Kd": 6.3}
{"variant": "G11U", "Kd": 5.7}
{"variant": "G11A", "Kd": 5.29}
{"variant": "G11A G16U", "Kd": 6.64}
{"variant": "G11U U41G", "Kd": 6.22}
{"variant": "C12G G63U", "Kd": 13.7}
{"variant": "U10G G42A", "Kd": 42.8}
{"variant": "U10G G42U", "Kd": 23.2}
{"variant": "C12G U47G", "Kd": 8.13}
{"variant": "G11U G62A", "Kd": 19.7}
{"variant": "U10G G32C", "Kd": 4.38}
{"variant": "U10G G32U", "Kd": 5.18}
{"variant": "U10G G32A", "Kd": 4.44}
{"variant": "U10G A59G", "Kd": 57.3}
{"variant": "U10G A59U", "Kd": 71.4}
{"variant": "G11U G32A", "Kd": 6.15}
{"variant": "C12G G56U", "Kd": 6.08}
{"variant": "G11U G65A", "Kd": 5.5}
{"variant": "G11U G65U", "Kd": 7.6}
{"variant": "C13A U29G", "Kd": 5.66}
{"variant": "C13G", "Kd": 4.88}
{"variant": "C13A", "Kd": 5.28}
{"variant": "U10G C53U", "Kd": 3.77}
{"variant": "U10G C53A", "Kd": 5.46}
{"variant": "U10G C53G", "Kd": 6.55}
{"variant": "U10G C12U", "Kd": 4.41}
{"variant": "U10G C12A", "Kd": 5.88}
{"variant": "U10G C12G", "Kd": 5.4}
{"variant": "C12U U23G", "Kd": 5.04}
{"variant": "C13A U23G", "Kd": 5.96}
{"variant": "C13A U22G", "Kd": 5.85}
{"variant": "U10G G20A", "Kd": 5.57}
{"variant": "U10G G20U", "Kd": 6.08}
{"variant": "C12G C25G", "Kd": 4.47}
{"variant": "U10G G62A", "Kd": 16.9}
{"variant": "U10G G62C", "Kd": 67.3}
{"variant": "U10G G62U", "Kd": 6.99}
{"variant": "C12G C33U", "Kd": 6}
{"variant": "G11A A67U", "Kd": 6.87}
{"variant": "G11U U61A", "Kd": 41.1}
{"variant": "G11U U61C", "Kd": 64.3}
{"variant": "C12A", "Kd": 4.42}
{"variant": "C12U", "Kd": 4.54}
{"variant": "C12G", "Kd": 5.44}
{"variant": "G11U G56A", "Kd": 10.8}
{"variant": "G11U C27U", "Kd": 4.86}
{"variant": "G11A A31G", "Kd": 10.9}
{"variant": "G11U G64A", "Kd": 9.29}
{"variant": "G11A A39U", "Kd": 24.2}
{"variant": "C12G U61A", "Kd": 39.1}
{"variant": "G11A A19G", "Kd": 6.92}
{"variant": "G11A U23G", "Kd": 5.54}
{"variant": "C12G G34A", "Kd": 7.36}
{"variant": "U10G U23A", "Kd": 5.14}
{"variant": "U10G U23G", "Kd": 5.1}
{"variant": "U10G U23C", "Kd": 4.23}
{"variant": "G11U U23G", "Kd": 6.33}
{"variant": "C12G G48A", "Kd": 9.02}
{"variant": "G11U U28C", "Kd": 9.24}
{"variant": "C12U A39G", "Kd": 6.76}
{"variant": "G11A A24G", "Kd": 5.78}
{"variant": "U10G G26C", "Kd": 17.4}
{"variant": "U10G G26A", "Kd": 4.15}
{"variant": "U10G G26U", "Kd": 5.07}
{"variant": "G11U C17G", "Kd": 5.84}
{"variant": "G11U C17U", "Kd": 5.76}
{"variant": "C12G C13G", "Kd": 5.01}
{"variant": "C12G C13U", "Kd": 5.88}
{"variant": "G11U C37U", "Kd": 7.71}
{"variant": "C13A G20U", "Kd": 7.23}
{"variant": "G11U G30A", "Kd": 5.79}
{"variant": "U10G C37U", "Kd": 12.2}
{"variant": "U10G C37A", "Kd": 14.8}
{"variant": "U10G C37G", "Kd": 6.84}
{"variant": "U10G G58U", "Kd": 8.62}
{"variant": "U10G G48A", "Kd": 8.83}
{"variant": "U10G G48U", "Kd": 6.92}
{"variant": "C12G A52G", "Kd": 5.15}
{"variant": "C12G A52U", "Kd": 16.2}
{"variant": "C12U C13U", "Kd": 3.39}
{"variant": "C12U C13G", "Kd": 5.4}
{"variant": "C13G A39G", "Kd": 9.58}
{"variant": "C13G A39U", "Kd": 19}
{"variant": "G11U C13G", "Kd": 5.71}
{"variant": "G11U C13U", "Kd": 6.19}
{"variant": "G11U C13A", "Kd": 6.58}
{"variant": "C12A C13G", "Kd": 5.33}
{"variant": "U10G U41G", "Kd": 5.17}
{"variant": "U10G U41A", "Kd": 82.6}
{"variant": "U10G U41C", "Kd": 76.2}
{"variant": "C12G G14A", "Kd": 5.91}
{"variant": "C12G G14U", "Kd": 6.28}
{"variant": "C12G C40U", "Kd": 126}
{"variant": "G11U A31G", "Kd": 7.38}
{"variant": "G11U A31U", "Kd": 6.12}
{"variant": "G11U A59U", "Kd": 48.9}
{"variant": "G11U A59G", "Kd": 17.7}
{"variant": "G11U G34A", "Kd": 6.7}
{"variant": "U10G G55A", "Kd": 8.64}
{"variant": "U10G G55U", "Kd": 6.13}
{"variant": "U10G G55C", "Kd": 7.54}
{"variant": "C13G A15G", "Kd": 6.03}
{"variant": "C13G A15U", "Kd": 6.13}
{"variant": "C12G C37G", "Kd": 7.38}
{"variant": "C12G C37U", "Kd": 16.6}
{"variant": "C12G G64A", "Kd": 8.49}
{"variant": "U10G C66G", "Kd": 4.43}
{"variant": "U10G C66U", "Kd": 4.66}
{"variant": "U10G C66A", "Kd": 5.44}
{"variant": "G11U G26A", "Kd": 5.08}
{"variant": "G11U G26U", "Kd": 6.79}
{"variant": "U10G A67C", "Kd": 5.03}
{"variant": "U10G A67G", "Kd": 5.45}
{"variant": "U10G A67U", "Kd": 6.91}
{"variant": "U10G G56U", "Kd": 5.31}
{"variant": "U10G G56A", "Kd": 9.45}
{"variant": "U10G G56C", "Kd": 27.1}
{"variant": "G11U G14U", "Kd": 6.82}
{"variant": "G11U G14A", "Kd": 6.87}
